Most compounds without a hit are left out; they make up all but 6.6% or so of the library.
Ecoli WT expand: growth inhibitors of wild-type E. coli, primary screen, strain BW25113, expanded library, OD600. OD600 absorbance. growth inhibition, % at 100 µM. 98,000 compounds, 0.15% hits;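 active = growth inhibition above about 50% at one test dose, limit read from the data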;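 also: growth measured after 20 h incubation at 37 °C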
PostGolgi yeast: phenotypic screen on post-Golgi transport, primary screen; post-Golgi transport phenotypic cell assay; inhibition, % at 10 µM; 98,000 compounds, 0.9% hits;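 also: yeast cells grown in 1536-well plates; yeast grown about 18 h at 30C before absorbance read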
tolC growth inh: growth inhibitors of E. coli tolC mutant, primary screen, strain BW25113 ΔtolC::kan, 384-well; growth inhibition, % at 10 µM (by protocol); 65,000 compounds, 2.2% hits; OD615;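 active = growth inhibition at or above a cutoff equal to the mean over every tested compound plus 3 SD, cut at about 60% in these data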;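 also: growth measured after 20 h incubation at 37 °C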
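Test system: E. coli BW25113 ΔtolC::kan bacteria | Medium: Kanamycin-containing LB broth (50 µg/mL) | Dosing: One dose of 10 µM final | Times: 20 h incubation with compound, 37 °C | Detection: Optical density read at 615 nm | Read-out basis: Percent growth inhibition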
HER2 expr 66K: inhibitors of Her2 protein expression, primary screen, SKBR-3 cells, AlphaScreen, 66K library; SKBR-3 HER2 protein level, 18-24 h; hits give low values; HER2 level % of control, % at 10 µM; 65,000 compounds, 0.69% hits;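 active = HER2 level under 5% of the carrier-only control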;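 also: lower value means stronger loss of Her2 protein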
Target sequence (P04626 whole entry, looked up): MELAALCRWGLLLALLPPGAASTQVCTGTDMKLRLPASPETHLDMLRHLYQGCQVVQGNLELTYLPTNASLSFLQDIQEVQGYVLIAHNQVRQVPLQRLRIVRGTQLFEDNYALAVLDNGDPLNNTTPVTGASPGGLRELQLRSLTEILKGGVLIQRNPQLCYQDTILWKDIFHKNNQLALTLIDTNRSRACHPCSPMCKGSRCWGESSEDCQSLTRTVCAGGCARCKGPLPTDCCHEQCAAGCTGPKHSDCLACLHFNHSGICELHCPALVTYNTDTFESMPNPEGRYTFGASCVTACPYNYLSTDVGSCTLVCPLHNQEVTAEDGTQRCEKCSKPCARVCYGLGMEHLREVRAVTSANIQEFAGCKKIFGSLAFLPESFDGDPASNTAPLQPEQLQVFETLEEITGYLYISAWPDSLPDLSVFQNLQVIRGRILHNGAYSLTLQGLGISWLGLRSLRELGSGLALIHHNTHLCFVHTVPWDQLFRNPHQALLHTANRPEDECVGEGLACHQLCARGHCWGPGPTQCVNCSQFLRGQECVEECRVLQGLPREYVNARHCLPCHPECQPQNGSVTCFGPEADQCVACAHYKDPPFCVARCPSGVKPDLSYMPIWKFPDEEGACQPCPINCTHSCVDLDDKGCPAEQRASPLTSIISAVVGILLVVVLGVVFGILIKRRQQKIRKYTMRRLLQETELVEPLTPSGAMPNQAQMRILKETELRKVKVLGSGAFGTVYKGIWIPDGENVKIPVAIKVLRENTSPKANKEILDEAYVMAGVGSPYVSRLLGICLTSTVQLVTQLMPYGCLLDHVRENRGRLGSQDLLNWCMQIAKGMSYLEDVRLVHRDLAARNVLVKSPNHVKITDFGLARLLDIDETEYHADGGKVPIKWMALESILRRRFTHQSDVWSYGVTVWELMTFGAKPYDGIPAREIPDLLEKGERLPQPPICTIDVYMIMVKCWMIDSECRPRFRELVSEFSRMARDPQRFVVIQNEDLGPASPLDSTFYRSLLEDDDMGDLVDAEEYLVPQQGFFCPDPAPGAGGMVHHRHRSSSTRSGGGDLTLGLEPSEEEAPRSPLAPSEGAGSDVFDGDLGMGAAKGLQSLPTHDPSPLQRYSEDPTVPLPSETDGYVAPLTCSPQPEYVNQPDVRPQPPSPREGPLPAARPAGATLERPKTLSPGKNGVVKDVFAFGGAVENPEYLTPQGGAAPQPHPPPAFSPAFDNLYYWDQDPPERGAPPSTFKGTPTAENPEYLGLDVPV
PostGolgi ctrl: growth inhibition of yeast control strain, primary screen, counter-screen for post-Golgi transport modulator project; efflux-deficient yeast background strain, growth absorbance A615, 16 h; inhibition, % at 10 µM; 98,000 compounds, 5% hits; AID 738, 2007
Each line names hits and unclear results; the compound was inactive in the other large screens. Rule as the data show it, unless noted: active = inhibition above about 30%; inactive = the rest.

CCCCCC(C(=O)O)C(C)CC(=O)NC1CCCCC1 (configuration not stated)	none
COc1ccc(Cn2c(/C=C/c3ccccc3)nc3ccccc32)cc1	PostGolgi ctrl 43 (no result: tolC growth inh, HER2 expr 66K)
Cc1nc2ccccc2cc1OCc1ccc(Cl)cc1	PostGolgi ctrl 35.8 (no result: tolC growth inh, HER2 expr 66K)
COc1ccc(C2(CNC(=O)Cc3ccccc3)CCCC2)cc1OC	none (no result: tolC growth inh, HER2 expr 66K)
Cc1ccccc1CN(c1ccc(C(=O)N2CCc3ccccc3C2)cc1)S(C)(=O)=O	none (no result: tolC growth inh, HER2 expr 66K)
CCOC(=O)c1nnn(-c2nonc2-n2cccc2)c1CCl	none (no result: tolC growth inh, HER2 expr 66K)
COc1c(Cl)cc(-c2noc(C)c2C(=O)NCc2ccccc2)cc1Cl	none (no result: tolC growth inh, HER2 expr 66K)
O=C(CNCCC1=CCCCC1)Nc1ccc(N2CCCCCC2)cc1	PostGolgi ctrl 100 (no result: tolC growth inh, HER2 expr 66K)
COc1cc(Nc2nc(-c3ccccc3)c3cc(C)ccc3n2)cc(OC)c1OC	PostGolgi ctrl 35 (no result: tolC growth inh, HER2 expr 66K)
O=C(CSc1nn(-c2ccc(Cl)cc2)c(=S)s1)N1CCN(C(=O)c2ccco2)CC1	PostGolgi ctrl 52
Cc1cc(Cl)ccc1OC(C)C(=O)Nc1ccc(S(=O)(=O)Nc2cnc3ccccc3n2)cc1 (configuration not stated)	PostGolgi ctrl 35 (no result: tolC growth inh, HER2 expr 66K)
CCC(C(=O)NCCN1CCN(C)CC1)n1c(C)c2cnn(-c3ccccc3)c(=O)c2c1C (configuration not stated)	none
Cc1ccsc1C1C=C(c2cccc(Br)c2)Nc2ncnn21 (configuration not stated)	PostGolgi ctrl 37
COC(=O)Cn1cnc2c(nnn2-c2cccc(Cl)c2)c1=O	none (no result: Ecoli WT expand, PostGolgi yeast, PostGolgi ctrl)
Cc1ccc(OCCN2CCN(C(=O)CCC(=O)Nc3nnc(C)s3)CC2)cc1	none
COc1ccccc1N(C)S(=O)(=O)c1ccc(C(=O)OCC(=O)NCc2ccco2)cc1	none
O=C(Nc1sc2c(c1C(=O)c1ccc(Cl)cc1)CCCC2)c1cccnc1	PostGolgi ctrl 40 (no result: tolC growth inh, HER2 expr 66K)
CCc1nc2oc3ccccc3c(=O)c2c(=O)n1-c1ccccc1	PostGolgi ctrl 30
CCCC(O)(CCC)C(=O)NNc1ccccc1	none (no result: tolC growth inh, HER2 expr 66K)
Cc1ccccc1C1C(C#N)=C2NC(=O)c3c(sc4c3CCCCC4)N2C2=C1C(=O)CC(C)(C)C2 (configuration not stated)	PostGolgi ctrl 41 (no result: tolC growth inh, HER2 expr 66K)
Cc1ccc(-c2nnc(SCC(C)C)n2C)cc1	none (no result: tolC growth inh, HER2 expr 66K)
Cc1nn(-c2ccc(Cl)cc2)c2[nH]c(=O)c(CNCc3ccc4c(c3)OCO4)cc12	HER2 expr 66K -19.3
CCc1c(O)nc(SCC(=O)Nc2ccc(C)cc2)n(C2CCCCC2)c1=O	tolC growth inh 78
COc1cc(C(=O)Nc2nnc(-c3sccc3C)s2)cc(OC)c1OC	PostGolgi ctrl 36
CCn1c(CNc2nc3ccccc3n2C(C)C)nc2ccccc21	none (no result: tolC growth inh, HER2 expr 66K)
CCc1cc(C(=O)NNC(=S)NCC2CCCO2)cs1 (configuration not stated)	PostGolgi ctrl 30 (no result: tolC growth inh, HER2 expr 66K)
Cc1cccc(-n2ncc3c(N(C)C4CCCCC4)ncnc32)c1	tolC growth inh 94 (no result: Ecoli WT expand, PostGolgi yeast, PostGolgi ctrl)
COc1ccc(S(=O)(=O)N(CC(=O)N2CCOCC2)c2cc(Cl)ccc2OC)cc1OC	none
Cc1cc(N2CCCC2)ccc1/C=N/n1cnnc1	none
CSc1ccc(CNc2ccc(C)c(C)c2)cc1	PostGolgi ctrl 38 (no result: tolC growth inh, HER2 expr 66K)
CC(=O)N1N=C(c2cccc(Cl)c2)OC1c1ccc(C(C)C)cc1 (configuration not stated)	PostGolgi ctrl 35 (no result: tolC growth inh, HER2 expr 66K)
COc1cccc(CN2C(=O)C3(C(C#N)=C(N)OC4=C3C(=O)CCC4)c3ccccc32)c1 (configuration not stated)	PostGolgi yeast 34
N#C/C(=C/c1ccc2c(c1)OCO2)C(=O)NCCc1c[nH]c2ccccc12	PostGolgi ctrl 35.9 (no result: tolC growth inh, HER2 expr 66K)
Cc1cccnc1Nc1nc(-c2ccccn2)cs1	PostGolgi yeast 101, PostGolgi ctrl 52 (no result: tolC growth inh, HER2 expr 66K)
CCCCNS(=O)(=O)c1ccc2nc(SCC(=O)N3CC(C)OC(C)C3)[nH]c2c1 (configuration not stated)	none (no result: tolC growth inh, HER2 expr 66K)
Cc1cc2c(cc(C(=O)OCC(=O)NCc3cccs3)n2C(C)C)o1	tolC growth inh 74.5, PostGolgi ctrl 56.7
CCOC(=O)N1CCN(C(=O)c2cn(CC)c3cc(N4CCN(C)CC4)c(F)cc3c2=O)CC1	Ecoli WT expand 100
c1ccc(-c2nc(NCCCn3ccnc3)c3oc4ccccc4c3n2)cc1	none (no result: tolC growth inh, HER2 expr 66K)
CCC(C)NS(=O)(=O)c1ccc(-c2csnn2)s1 (configuration not stated)	none (no result: tolC growth inh, HER2 expr 66K)
Cc1[nH]c(=O)c(C(=O)/C=C/c2ccccc2F)c2c1CCCC2	PostGolgi ctrl 30 (no result: tolC growth inh, HER2 expr 66K)
O=C(NC1CCS(=O)(=O)C1)OC1CCCCC1 (configuration not stated)	none (no result: tolC growth inh)
Oc1ccc(CN2CCc3ccccc3C2)c2cccnc12	Ecoli WT expand 62 (no result: tolC growth inh, HER2 expr 66K)
CCCC(=O)O[C@H]1C[C@@H](C)N(C(=O)c2ccccc2)c2ccc(C)cc21	PostGolgi ctrl 38.9 (no result: tolC growth inh, HER2 expr 66K)
CSc1nc2ccc(NS(=O)(=O)c3ccc(Cl)s3)cc2s1	tolC growth inh 99, PostGolgi ctrl 40
Cc1ccc(N(C)C(=O)N2CCN(S(=O)(=O)c3c(C)cc(C)cc3C)CC2)cc1	none (no result: tolC growth inh, HER2 expr 66K)
Cc1ccccc1OCC(O)Cn1c(NCc2ccco2)nc2c1c(=O)[nH]c(=O)n2C (configuration not stated)	none
COc1ccc(-c2[nH]ncc2-c2cnn(-c3ccccc3)c2)c(O)c1	tolC growth inh 93
Cc1ccc(NC2OC(CO)C(O)C(O)C2O)cc1 (configuration not stated)	none (no result: tolC growth inh, HER2 expr 66K)
Cc1nc2c(Br)cc(Br)cc2cc1O	PostGolgi ctrl 37 (no result: tolC growth inh, HER2 expr 66K)
FC(F)Sc1ccc(NC(=S)NCC2CCCCC2)cc1	PostGolgi yeast 36, PostGolgi ctrl 38 (no result: tolC growth inh, HER2 expr 66K)
O=C(N/C=N/O)C1=NOC(CNc2ncc(C(F)(F)F)cc2Cl)C1 (configuration not stated)	none (no result: tolC growth inh, HER2 expr 66K)
O=S1(=O)C=C(Sc2nc3ccccc3s2)c2ccccc21	PostGolgi yeast 89, HER2 expr 66K -18, PostGolgi ctrl 31
Cc1ccc(S(=O)(=O)NCCNc2ccc([N+](=O)[O-])cc2C(F)(F)F)cc1	PostGolgi ctrl 40 (no result: tolC growth inh, HER2 expr 66K)
Cc1cc(=O)[nH]c(SCC(=O)c2c(N)n(C)c(=O)n(C)c2=O)n1	none (no result: tolC growth inh, HER2 expr 66K)
Cc1[nH]nc(-c2ccc(OCc3cnn(-c4ccccc4)c3)cc2O)c1Oc1ccccc1F	PostGolgi ctrl 42 (no result: tolC growth inh, HER2 expr 66K)
Cn1c(=O)oc2cc(S(=O)(=O)Nc3cccc(C(=O)O)c3)ccc21	none
CC1CCCC(NC(=O)C2CCCN2S(=O)(=O)c2cccc3nsnc23)C1C (configuration not stated)	none (no result: tolC growth inh, HER2 expr 66K)
OCCNc1nc(-c2cccnc2)nc2ccccc12	none
CCSc1nnc(NC(=O)NCC(F)(F)F)s1	PostGolgi yeast 45
COc1cccc(N2CCN(C(=S)NCCc3ccccc3)CC2)c1	none (no result: tolC growth inh, HER2 expr 66K)
CCOC(=O)Cc1csc(NC(=O)CCCCCN2C(=O)c3ccccc3C2=O)n1	none (no result: tolC growth inh, HER2 expr 66K)
OC1(c2ccc(OC(F)F)cc2)CSC(=Nc2cccnc2)N1C1CC1 (configuration not stated)	PostGolgi ctrl 30 (no result: tolC growth inh, HER2 expr 66K)
O=c1c(-c2nnc(SCc3ccc(Cl)c(Cl)c3)o2)cccn1Cc1ccccc1	PostGolgi ctrl 54 (no result: tolC growth inh, HER2 expr 66K)
COC(=O)c1ccc(C2c3c(n[nH]c3C)C(=O)N2c2ccc(C)cc2)cc1 (configuration not stated)	tolC growth inh 75
O=C(O)Cn1c(-c2ccccc2)nc2ccccc21	none

Compound activity deposited in PubChem BioAssay by SRMLSC.
